According to ChEMBL document CHEMBL3124901, “Inhibitory effect of a callophycin A derivative on iNOS expression via inhibition of Akt in lipopolysaccharide-stimulated RAW 264.7 cells” (2014):
Active and inactive are the calls of the source. The rule behind the calls is not given here.

What was measured:
RAW264.7 [1] = assay: Antiinflammatory activity in LPS-stimulated mouse RAW264.7 cells assessed as inhibition of iNOS protein expression at 50 uM preincubated for 15 mins followed by LPS challenge measured after 20 hrs by Western blot analysis; assay type: functional, cell-based
RAW264.7 [2] = assay: Inhibition of PI3K/AKT in mouse RAW264.7 cells assessed as inhibition of LPS-induced iNOS protein expression at 25 uM after 20 hrs by Western blot analysis; assay type: cell-based
In short: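 Pretreatment with 25 μM or LY294002 (25 μM), then LPS for 20 h; iNOS protein by Western blot.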

Row | Structure (SMILES) | inhibition (RAW264.7 [1]) | inhibition (RAW264.7 [2])
1 | O=C(O)[C@@H]1Cc2c([nH]c3ccccc23)CN1Cc1ccc(O)cc1 | inactive | 
2 | O=C(O)[C@H]1Cc2c([nH]c3ccccc23)CN1Cc1ccc(O)cc1 | inactive | 
3 | O=c1cc(N2CCOCC2)oc2c(-c3ccccc3)cccc12 |  | Active
